From ChEMBL document CHEMBL4325909, “Synthesis and evaluation of chalcone analogues containing a 4-oxoquinazolin-2-yl group as potential anti-tumor agents” (Eur J Med Chem, 2019)
Activity calls are given as the source filed them. No cut-off for these calls is given here.

Tests used:
[1] = Induction of apoptosis in human MCF10A cells assessed as viable cells at 1 uM after 12 hrs by annexin V-FITC/propidium iodide staining-based flow cytometry method (reference value: 95.4%); assay type: cell-based, MCF-10A; details: read-out: Activity
Summary of the method: (§1)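 Cells were stained with Annexin V-FITC/PI and gated by flow cytometry into live, early apoptotic, late apoptotic and necrotic quadrants. Apoptotic fraction is early plus late, mean ± SD of three independent experiments.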

HCT-116 [2] = test: Induction of apoptosis in human HCT116 cells assessed as necrotic cells at 1 uM after 12 hrs by annexin V-FITC/propidium iodide staining-based flow cytometry method (reference value: 4.8%); assay type: functional
MCF-10A [3] = test: Induction of apoptosis in human MCF10A cells assessed as early apoptotic cells at 1 uM after 12 hrs by annexin V-FITC/propidium iodide staining-based flow cytometry method (reference value: 0.20%); assay type: cell-based; summary of the method: as §1
HCT-116 [4] = test: Induction of reactive oxygen species generation in human HCT116 cells assessed as increase in mitochondrial superoxide generation at 1 uM after 12 hrs by MitoSOX red dye-based fluorescence microscopic analysis; assay type: functional, cell-based
HCT-116 [5] = test: Induction of apoptosis in human HCT116 cells at 1 uM after 12 hrs by acridine orange/ethidium bromide staining-based fluorescence microscopic analysis; assay type: functional, cell-based
HCT-116 [6] = test: Induction of apoptosis in human HCT116 cells assessed as early apoptotic cells at 1 uM after 12 hrs by annexin V-FITC/propidium iodide staining-based flow cytometry method (reference value: 3.8%); assay type: functional
HCT-116 [7] = test: Induction of apoptosis in human HCT116 cells assessed as viable cells at 1 uM after 12 hrs by annexin V-FITC/propidium iodide staining-based flow cytometry method (reference value: 86.0%); assay type: functional; details: HCT-116, 12 h, read-out: Activity
HCT-116 [8] = test: Induction of mitochondrial membrane depolarization in human HCT116 cells at 1 uM after 12 hrs by JC-1 staining based fluorescence microscopic analysis; assay type: functional, cell-based
MCF-10A [9] = test: Induction of apoptosis in human MCF10A cells assessed as necrotic cells at 1 uM after 12 hrs by annexin V-FITC/propidium iodide staining-based flow cytometry method (reference value: 0.57%); assay type: cell-based; summary of the method: as §1
MCF-10A [10] = test: Induction of apoptosis in human MCF10A cells after 12 hrs by annexin V-FITC/propidium iodide staining-based flow cytometry method; assay type: cell-based; summary of the method: as §1
HCT-116 [11] = test: Induction of apoptosis in human HCT116 cells assessed as late apoptotic cells at 1 uM after 12 hrs by annexin V-FITC/propidium iodide staining-based flow cytometry method (reference value: 5.4%); assay type: functional
HCT-116 [12] = test: Induction of apoptosis in human HCT116 cells after 12 hrs by annexin V-FITC/propidium iodide staining-based flow cytometry method; assay type: functional, cell-based

## CN[C@@H]1C[C@H]2O[C@@](C)([C@@H]1OC)n1c3ccccc3c3c4c(c5c6ccccc6n2c5c31)C(=O)NC4 [STAUROSPORINE]
[1]
  viability at 12 h, 1 µM: 85.6%
HCT-116 [2]
  Activity: 3%
MCF-10A [3]
  Activity: 2.18%
HCT-116 [4]
  Activity: Active
HCT-116 [5]
  Activity: Active
HCT-116 [6]
  Activity: 25.6%
HCT-116 [7]
  viability at 1 µM: 63.1%
HCT-116 [8]
  Activity: Active
MCF-10A [9]
  Activity: 1.22%
MCF-10A [10]
  Activity: Dose-dependent effect
HCT-116 [11]
  Activity: 8.4%
HCT-116 [12]
  Activity: Dose-dependent effect
